From ChEMBL document CHEMBL4138195, “Discovery of novel propargylamine-modified 4-aminoalkyl imidazole substituted pyrimidinylthiourea derivatives as multifunctional agents for the treatment of Alzheimer's disease” (Eur J Med Chem, 2018)

Organism: Homo sapiens
Experiment: Selectivity index, ratio of IC50 for recombinant human MAOA to IC50 for recombinant human MAOB
Summary of the method: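 Recombinant human MAO-A (12.5 µg/mL) or MAO-B (75 µg/mL) preincubated 15 min at 37 °C with compound (diluted from 10 mM DMSO stock in 50 mM KH2PO4, pH 7.4). Amplex Red working solution added: 2 mM p-tyramine (MAO-A) or benzylamine (MAO-B), 2 U/mL HRP. After 15 min at 37 °C, fluorescence read (ex 545/em 590), background from enzyme-free wells subtracted.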

C#CCN(C)Cc1cn(-c2cc(NC(=S)NCC)ncn2)cn1
Ratio IC50: > 35
